Data: ChEMBL document CHEMBL4020839, “Class I HDAC Inhibitors Display Different Antitumor Mechanism in Leukemia and Prostatic Cancer Cells Depending on Their p53 Status” (J Med Chem, 2018)
The source made the active and inactive calls. The rule behind the calls is not given here.

Key:
MV4-11 [1] = experiment: Downregulation of HDAC6 protein expression in human MV4-11 cells at >= 0.5 uM after 24 hrs by Western blot analysis; format: functional, cell-based
In short: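 MV4-11 cells treated 24 h at 0.25, 0.5, 1 and 2 μM, with 5 μM SAHA as reference. RIPA lysates normalized by BCA, run on 4–12% Bis-Tris gels, probed with primary antibodies at 1/1000 overnight at 4 °C. HDAC6 and acetylated histones/tubulin detected; actin as loading control. Representative of n = 2.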

Histone deacetylase 8 = biological target: T1, Histone deacetylase 8 (Homo sapiens, UniProt Q9BY41); experiment: Inhibition of full length recombinant human C-terminal His-tagged HDAC8 expressed in baculovirus expression system using Boc-Lys(trifluoroacetyl)-AMC as substrate preincubated for 1 hr followed by substrate addition measured after 2 hrs by fluorescence assay
T1 sequence (Q9BY41 whole entry): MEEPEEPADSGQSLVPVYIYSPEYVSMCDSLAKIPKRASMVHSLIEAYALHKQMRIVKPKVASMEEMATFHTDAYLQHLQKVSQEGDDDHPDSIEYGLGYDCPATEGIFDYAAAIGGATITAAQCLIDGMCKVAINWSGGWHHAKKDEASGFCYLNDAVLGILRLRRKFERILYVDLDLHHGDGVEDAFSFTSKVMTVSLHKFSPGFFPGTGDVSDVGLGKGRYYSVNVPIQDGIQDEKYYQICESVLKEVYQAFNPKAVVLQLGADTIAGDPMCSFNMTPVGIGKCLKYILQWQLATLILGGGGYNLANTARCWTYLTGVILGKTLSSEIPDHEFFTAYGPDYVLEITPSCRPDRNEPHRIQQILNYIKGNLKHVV
In short: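 Recombinant HDAC incubated with serial compound dilutions at 30 °C for 1 h. Reaction run 2 h at 30 °C, stopped with developer containing trypsin and TSA. Fluorescence read after 30 min at 360/460 nm. Inhibition relative to control wells; IC50 from variable-slope fit.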

PC-3 = experiment: Induction of apoptosis in human PC3 cells assessed as increase in cleaved caspase-3 level at 1 to 2 uM after 24 hrs by Western blot method; format: functional, cell-based
In short: (§1)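 MV4-11 (1,500,000/well) or PC-3 (300,000/well) grown 12 h, then treated 24 h at 1 and 2 μM, with 5 μM SAHA as reference. RIPA lysis, sonication and centrifugation, BCA normalization. NuPAGE 4–12% Bis-Tris gel in MES, transfer, primary antibodies 1/1000 overnight at 4 °C. Actin as loading control.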

[2] = biological target: T2, Protein deacetylase HDAC6 (Homo sapiens) (UniProt Q9UBN7); experiment: Inhibition of HDAC6 in human PC3 cells assessed as increase in acetylated tubulin level at 1 to 2 uM after 24 hrs by Western blot method; format: cell-based; in short: as §1
T2 sequence (whole entry): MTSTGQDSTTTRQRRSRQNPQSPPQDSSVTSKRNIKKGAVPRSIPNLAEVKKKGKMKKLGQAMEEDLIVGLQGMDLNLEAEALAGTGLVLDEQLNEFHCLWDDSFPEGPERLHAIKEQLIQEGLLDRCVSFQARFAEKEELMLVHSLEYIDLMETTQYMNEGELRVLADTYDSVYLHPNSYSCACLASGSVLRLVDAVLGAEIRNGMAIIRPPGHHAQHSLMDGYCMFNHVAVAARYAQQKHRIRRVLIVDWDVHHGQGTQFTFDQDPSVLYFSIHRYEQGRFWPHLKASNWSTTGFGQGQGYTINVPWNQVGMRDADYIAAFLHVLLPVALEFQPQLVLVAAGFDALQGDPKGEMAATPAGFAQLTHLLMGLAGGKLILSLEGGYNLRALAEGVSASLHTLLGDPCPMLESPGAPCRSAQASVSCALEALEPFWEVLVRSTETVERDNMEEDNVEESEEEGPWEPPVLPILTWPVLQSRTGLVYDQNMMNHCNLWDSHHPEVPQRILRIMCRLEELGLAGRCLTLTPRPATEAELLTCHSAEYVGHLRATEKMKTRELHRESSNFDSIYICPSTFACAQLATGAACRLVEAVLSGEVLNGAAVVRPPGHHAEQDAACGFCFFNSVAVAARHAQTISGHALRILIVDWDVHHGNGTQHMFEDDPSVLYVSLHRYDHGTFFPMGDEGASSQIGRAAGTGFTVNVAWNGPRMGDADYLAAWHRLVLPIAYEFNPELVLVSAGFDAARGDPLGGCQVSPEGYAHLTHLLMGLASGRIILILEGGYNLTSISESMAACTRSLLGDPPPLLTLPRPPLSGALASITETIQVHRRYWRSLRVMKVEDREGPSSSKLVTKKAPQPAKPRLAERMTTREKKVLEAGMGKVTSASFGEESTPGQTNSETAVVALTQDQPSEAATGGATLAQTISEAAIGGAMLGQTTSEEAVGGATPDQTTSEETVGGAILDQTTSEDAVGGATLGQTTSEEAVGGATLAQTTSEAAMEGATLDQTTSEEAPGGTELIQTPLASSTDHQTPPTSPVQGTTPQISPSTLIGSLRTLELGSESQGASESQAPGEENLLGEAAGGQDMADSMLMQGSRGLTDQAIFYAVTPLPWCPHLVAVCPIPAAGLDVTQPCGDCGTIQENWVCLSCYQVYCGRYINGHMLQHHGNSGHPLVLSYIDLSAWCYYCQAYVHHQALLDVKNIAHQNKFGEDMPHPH

MV4-11 [3] = experiment: Downregulation of HDAC1 protein expression in human MV4-11 cells at 1 to 2 uM after 24 hrs by Western blot method; format: functional, cell-based; in short: as §1
MV4-11 [4] = experiment: Cell cycle arrest in human MV4-11 cells assessed as accumulation at G1/S phase at 0.5 uM after 24 hrs by propidium iodide staining based flow cytometry; format: functional
MV4-11 [5] = experiment: Cell cycle arrest in human MV4-11 cells assessed as accumulation at subG1 phase after 24 hrs by propidium iodide staining based flow cytometry; format: functional
Histone deacetylase 1 = Histone deacetylase 1 (Homo sapiens, UniProt Q13547); conditions: 0.25 to 2 uM
Histone deacetylase 2 = Histone deacetylase 2 (Homo sapiens, UniProt Q92769); conditions: 0.25 to 2 uM
Chain of Histone deacetylase 2 (Q92769 whole entry): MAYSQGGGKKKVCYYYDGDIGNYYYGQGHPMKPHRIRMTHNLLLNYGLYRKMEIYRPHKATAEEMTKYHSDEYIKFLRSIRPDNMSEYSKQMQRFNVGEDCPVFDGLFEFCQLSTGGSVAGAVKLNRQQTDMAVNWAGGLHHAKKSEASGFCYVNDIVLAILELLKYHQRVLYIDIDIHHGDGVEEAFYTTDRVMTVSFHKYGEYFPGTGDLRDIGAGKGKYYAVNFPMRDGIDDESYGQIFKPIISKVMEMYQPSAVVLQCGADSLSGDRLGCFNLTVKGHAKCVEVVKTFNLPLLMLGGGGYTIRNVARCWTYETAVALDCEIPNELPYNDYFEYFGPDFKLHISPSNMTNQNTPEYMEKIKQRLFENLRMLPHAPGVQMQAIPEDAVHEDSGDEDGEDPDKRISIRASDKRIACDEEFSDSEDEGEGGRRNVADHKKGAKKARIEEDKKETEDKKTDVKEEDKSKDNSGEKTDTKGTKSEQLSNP

Chain of Histone deacetylase 1 (Q13547 whole entry): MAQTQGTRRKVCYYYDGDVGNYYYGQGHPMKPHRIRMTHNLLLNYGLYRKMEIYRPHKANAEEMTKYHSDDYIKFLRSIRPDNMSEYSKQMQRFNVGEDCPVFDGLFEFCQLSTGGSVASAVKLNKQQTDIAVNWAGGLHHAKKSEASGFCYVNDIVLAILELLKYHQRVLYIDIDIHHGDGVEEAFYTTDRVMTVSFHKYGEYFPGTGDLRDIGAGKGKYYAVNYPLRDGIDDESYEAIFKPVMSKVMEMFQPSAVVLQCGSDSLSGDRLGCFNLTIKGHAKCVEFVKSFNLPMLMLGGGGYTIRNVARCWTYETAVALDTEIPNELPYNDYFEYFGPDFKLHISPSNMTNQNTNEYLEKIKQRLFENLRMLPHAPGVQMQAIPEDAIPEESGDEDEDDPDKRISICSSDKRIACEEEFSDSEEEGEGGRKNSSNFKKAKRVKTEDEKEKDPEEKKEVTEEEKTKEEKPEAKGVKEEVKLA

IC50 (Histone deacetylase 8): 626 nM | inhibition [2]: inactive | inhibition (Histone deacetylase 1): Active | inhibition (Histone deacetylase 2): Active
SMILES: CCCNNC(=O)c1ccc(NC(=O)[C@H](Cc2c[nH]c3ccccc23)NC(=O)c2ccc(OC)cc2)cc1
Activity (MV4-11 [1]): Active | Activity (PC-3): inactive | Activity (MV4-11 [3]): inactive | Activity (MV4-11 [4]): Active | Activity (MV4-11 [5]): Dose-dependent effect
